# Screening results from PubChem.
# Kir21 block: inhibitors of mouse Kir2.1 inward-rectifier potassium channel; P35561; HEK293-Kir2.1, FluxOR thallium flux fluorescence; active compounds read low; B-score at 10 µM; 310,000 compounds, 0.85% hits; AID 1672;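 active = fluorescence ratio B-score at or below minus 3 SD of library scores, with starting-brightness B-score within 2 SD, cut at about -4.2 in these data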;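 note: channel flux triggered by added potassium and thallium sulfate stimulus; B-score of peak minus minimum fluorescence over baseline after thallium stimulus; more negative B-score means stronger Kir2.1 block with less thallium influx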
# KCNQ1 inh: blocks the human KCNQ1 potassium channel; P51787; CHO-K1 KCNQ1, FluxOR thallium flux fluorescence; active compounds read high; B-score at 10 µM; 310,000 compounds, 1.3% hits; AID 2642;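 active = compounds whose thallium flux B-score, printed positive for inhibition, exceeds three library SD while starting fluorescence stays within three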;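 note: channel opened by potassium depolarization with thallium stimulus after 20 min compound exposure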
# KCNQ1 act: potentiates or activates the human KCNQ1 potassium channel. P51787. CHO-K1 KCNQ1, thallium flux FluxOR fluorescence; active compounds read high. B-score at 10 µM. 310,000 compounds, 0.35% hits;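 active = fluorescence ratio B-score, a plate-corrected score, at least three library SD, with initial intensity B-score within 5 SD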
#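 System: Stable KCNQ1 CHO-K1 line | Incubation: 90 min dye loading and 20 min compound exposure, both at room temperature | Measure: Ratio B score | Medium: Assay buffer for compound exposure, DMSO matched across wells | Compound dosing: Single-concentration screen | Probe or stimulus: K+/Tl+ depolarizing stimulus | Measured by: Kinetic FluxOR fluorescence, 10 s baseline plus 110 s post-stimulus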
# KCNK3 inh: human KCNK3 channel inhibition, primary screen | O14649 | CHO-KCNK3 thallium flux, FluxOR fluorescence; active compounds read low | B-score at 10 µM | 340,000 compounds, 0.84% hits;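 active = B-score under library mean minus 4 SD, starting fluorescence ratio at most library mean plus 5 SD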;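 note: more negative B-score means stronger inhibition of thallium flux through KCNK3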
# Target sequence (O14649 whole entry, looked up): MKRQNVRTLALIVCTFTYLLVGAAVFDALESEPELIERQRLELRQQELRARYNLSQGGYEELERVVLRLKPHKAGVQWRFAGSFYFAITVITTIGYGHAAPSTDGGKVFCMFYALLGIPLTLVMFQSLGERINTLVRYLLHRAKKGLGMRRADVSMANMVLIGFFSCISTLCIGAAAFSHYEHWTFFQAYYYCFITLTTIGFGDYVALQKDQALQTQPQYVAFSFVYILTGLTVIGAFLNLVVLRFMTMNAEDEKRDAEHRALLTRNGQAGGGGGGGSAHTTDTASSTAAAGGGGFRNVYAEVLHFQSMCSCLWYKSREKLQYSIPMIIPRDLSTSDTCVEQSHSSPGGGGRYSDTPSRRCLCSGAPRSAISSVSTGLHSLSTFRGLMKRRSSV
# KCNK9 inh: blocks the human KCNK9 two-pore domain potassium channel | Q9NPC2 | HEK293 KCNK9, FluxOR thallium flux fluorescence; active compounds read low | B-score at 10 µM | 310,000 compounds, 1.2% hits | AID 488922;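 active = ratio B-score over 3 SD below the library mean, with starting fluorescence within 5 SD of its mean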;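 note: negative B-score means less thallium flux so channel inhibition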
# hERG protect: shields human hERG channel from block by proarrhythmic agents. Q12809. CHO-hERG, FluxOR thallium flux, dofetilide IC70 present. activation (rescue from dofetilide block), less the hit threshold, % at 10 µM. 310,000 compounds, 0.51% hits. AID 1511;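 active = activation above the mean of controls blocked by dofetilide plus 5 SD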;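 note: thallium influx through hERG after potassium depolarization seen as dye fluorescence rise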
# An asterisk follows results filed as active; i = inactive; · = no result given. Only some compounds are listed: those with a hit (about 3.8% of all), similar ones and a draw of the others.
SMILES,Kir21 block,KCNQ1 inh,KCNQ1 act,KCNK3 inh,KCNK9 inh,hERG protect
Cn1c(=S)[nH]c2sc3c(c2c1=O)CCC(C(C)(C)C)C3 (stereo not given),-0.5,i,80*,i,i,57*
Cc1ccc(O)c(-c2cc(-c3ccccc3C)[nH]n2)c1,0.84,i,i,i,-7.4*,-7
O=C(Cn1c(=O)n(-c2cccc(C(F)(F)F)c2)c(=O)c2sccc21)NCC1CCCO1 (stereo not given),-0.55,i,i,i,i,-8
CCn1c2ccccc2c2cc(NC(=O)c3coc(=O)c(Br)c3)ccc21,-1.3,i,i,·,-8.8*,-19
Cc1nnc(NC(=O)c2sc3ccccc3c2Cl)s1,-1.7,i,i,i,i,-4
O=C1NC2(CCCCC2)C(=O)N1CC(=O)N1CCc2ccccc21,·,·,·,i,·,·
COc1ccc(-c2csc3ncnc(N4CCN(c5cccc(Cl)c5)CC4)c23)cc1,0.27,6*,i,i,i,-16
c1ccc(-c2csc(CN3CCCCC3)n2)cc1,·,·,·,i,·,·
Cc1ncc(CN2CCCC(C(=O)Nc3ccc(-c4cccc(F)c4)cc3)C2)n1C (stereo not given),-4.3*,i,i,i,i,-20
COc1ccc(CCNC(=O)CN(c2cc(C)cc(C)c2)S(=O)(=O)c2c(C)noc2C)cc1OC,0.02,i,i,i,i,-7
O=C(c1ccc(Cl)cc1)N1CCCOC1,-0.27,i,i,i,i,7.0*
Cc1ccc(N(CCC#N)C(=O)COC(=O)c2cc(C)oc2C)cc1,·,·,·,i,·,·
NC1=NC2=C(CCCC2)C2(CCCCC2)S1,-6.7*,i,i,i,i,-15
C=C(C)COc1ccc(-c2ncncc2-c2ccccc2)c(O)c1,-0.87,i,i,i,i,-3
O=[N+]([O-])c1cccc(CSc2nnc(Cc3ccccc3)n2-c2ccc(F)cc2)c1,-5.8*,i,i,i,i,-8
COc1ccc(NC(=O)c2cccc(N3C(=O)C4CCC(C)CC4C3=O)c2)c(OC)c1 (stereo not given),-0.62,i,i,i,i,-11
Cc1c(Cc2ccccc2)c(=O)oc2cc(O)cc(O)c12,-5.3*,i,i,i,i,-11
Cc1ccc(O)c(C(=O)CC(=O)c2cccc(F)c2)c1,-0.92,i,27*,i,i,-1
CCOC(=O)C1CCN(Cc2c(F)cccc2Cl)CC1,0.6,i,i,i,i,-10
N#CCCn1cc(C(=O)Nc2ccccc2Br)c(-c2cccs2)n1,-0.49,i,i,i,-7.3*,-10
CC1(C)SC(=S)N(/N=C/c2ccccc2O)C1N(O)C(=O)Nc1ccccc1 (stereo not given),0.46,8*,i,i,i,-16
c1ccc2nc(N3CCCC3)c(N3CCCCC3)nc2c1,·,·,·,-10*,·,·
COc1cc(/C=C2\SC(=Nc3ccccc3)NC2=O)cc(Cl)c1O,-3.3,i,i,i,i,-1
Cc1ccc2c(c1)C1CN(C)CCC1N2S(=O)(=O)c1cc(C(F)(F)F)ccc1Cl (stereo not given),·,·,·,i,·,·
Cc1ccc(-c2nc3cccnc3o2)cc1NC(=O)COc1ccc(C(C)(C)C)cc1,0,9*,i,i,i,-6
SMILES,Kir21 block,KCNQ1 inh,KCNQ1 act,KCNK3 inh,KCNK9 inh,hERG protect
CCCC1=Nc2cc(C(=O)N3CCN(c4ccccn4)CC3)ccc2Sc2ccc(C)cc21,-0.32,7*,i,i,i,-19
O=C(COc1cccc2ccccc12)N/N=C/c1ccccc1OCc1ccc(C(=O)O)cc1,2.1,11*,i,i,i,-14
O=c1[nH]c(/C=C\c2ccccc2F)nc(O)c1[N+](=O)[O-],0.94,i,i,i,i,-10
O=[N+]([O-])c1c(Nc2ccccn2)cc(Cl)c2nonc12,0.32,11*,i,i,-6.9*,-12
CNc1nc(C)cc(C)c1S(=O)(=O)c1ccc(C)cc1,-5.8*,i,i,i,i,-11
NS(=O)(=O)c1ccc(CNC(=O)c2ccc3c(c2)OCO3)cc1,·,·,·,i,·,·
CCN(CC)S(=O)(=O)c1cccc(C(=O)/C=C2/N(C)c3ccccc3C2(C)C)c1,-0.02,i,i,i,-7.7*,-15
CCOC(=O)c1c(C(C)(C)C)oc2ccc(O)cc12,·,·,·,i,·,·
CN(C)S(=O)(=O)c1ccc(N2CCCC2)c(C(=O)Nc2ccccc2N2CCOCC2)c1,·,·,·,i,·,·
O=C(NN=Cc1ccc(Cl)cc1Cl)C1CC1,·,·,·,i,·,·
CN1/C(=C\C(=S)NC(=O)c2cccc(Br)c2)C(C)(C)c2ccccc21,0.99,i,i,i,i,-4
COCCCNC(=O)C[C@H]1C[C@H](C(=O)N2CCOCC2)[C@@]2(CCC3CCCC3)c3[nH]c4ccc(Cl)cc4c3CCN2C1=O,·,·,·,i,·,·
CCOc1ccc2c(c1)sc(N)[n+]2Cc1cc(C)cc2cccnc12,-4.3*,i,i,i,i,-22
Cc1nn(-c2ccccn2)c2c1C(c1c(F)cccc1Cl)C1=C(N2)c2ccccc2C1=O (stereo not given),-1.4,i,i,·,-6.9*,-10
Cc1sc2ncnc(N3CCC(C(=O)NNC(=O)COc4ccc(Cl)cc4)CC3)c2c1C,·,·,·,i,·,·
Oc1c(Br)cc(Br)cc1C=Nc1ccc2c(c1)OCCO2,-0.58,i,14*,i,i,-8
CCn1c(CSCc2ccc(F)cc2)nnc1SCC(=O)NCc1ccccc1,-2.1,i,i,i,i,-7
CC[C@]1(C(=O)OC)[C@H]2C(=O)N(C)C(=O)[C@H]2[C@H]2CN=C(SCc3ccc(C#N)cc3)N21,·,·,·,i,·,·
Cc1ccc(NC(=S)Nc2ccc(S(=O)(=O)Nc3ncccn3)cc2)cc1Cl,0.41,10*,i,·,i,-14
COc1cc(/C=C2/C(=O)NN(c3cccc(C)c3)C2=O)ccc1OC(=O)c1ccco1,-6.1*,i,i,i,i,-5
CN(C)CCC(=O)c1cccc(Br)c1,0.63,i,i,i,i,-8
Cc1c(C(=O)N2CCc3ccccc3C2)oc2ccc(S(=O)(=O)N3CCCCCC3)cc12,0.45,i,i,i,-6.8*,-18
C=CCn1c(O)c(N=NC(=S)Nc2ccccc2C)c2cc(S(=O)(=O)N3CCOCC3)ccc21,-0.46,i,9*,i,i,-2
NCC(=O)NCC(=O)NC[C@H]1O[C@@H](n2cnc3c(N)ncnc32)[C@H](O)[C@@H]1O,·,·,·,i,·,·
